Reference: ChEMBL document CHEMBL5653622 (Oncotarget, 2016)
The source made the active and inactive calls. The calls are words filed in the database; no cut-off is given here.

Experiments:
[1] = biological target: Receptor-interacting serine/threonine-protein kinase 2 (Homo sapiens) (UniProt O43353); assay: Inhibition of human RIPK2 assessed as remaining activity at 10 uM in presence of ATP by radiometric kinase assay relative to control
[2] = biological target: Dual specificity mitogen-activated protein kinase kinase 1 (Homo sapiens) (UniProt Q02750); assay: Inhibition of human MKK1 assessed as remaining activity at 10 uM in presence of ATP by radiometric kinase assay relative to control
Dual specificity mitogen-activated protein kinase kinase 1 (Homo sapiens), sequence (Q02750 whole entry): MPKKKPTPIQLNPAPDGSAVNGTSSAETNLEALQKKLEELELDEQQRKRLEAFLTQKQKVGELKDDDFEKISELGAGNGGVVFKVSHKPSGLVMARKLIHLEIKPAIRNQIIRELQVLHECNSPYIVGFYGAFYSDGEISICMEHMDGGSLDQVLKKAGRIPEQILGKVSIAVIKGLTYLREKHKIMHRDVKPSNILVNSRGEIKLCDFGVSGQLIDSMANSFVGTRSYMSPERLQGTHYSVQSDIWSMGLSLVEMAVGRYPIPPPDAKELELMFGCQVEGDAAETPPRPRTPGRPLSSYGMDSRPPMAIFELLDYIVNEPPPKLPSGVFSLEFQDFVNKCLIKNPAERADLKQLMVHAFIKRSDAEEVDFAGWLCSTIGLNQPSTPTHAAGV

[3] = tested on: HT-29; assay: Induction of cell cycle arrest in human HT-29 cells assessed as accumulation of cells at G0/G1 phase at 0.5 uM incubated for 24 hrs by BrdU and PI staining based flow cytometry analysis; type: functional
Method in brief: (§1)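 HT29 cells exposed for 24h, stained with bromodeoxyuridine and propidium iodide, and cell-cycle distribution measured by flow cytometry.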

[4] = Tmax in BALB/C mouse spleen at 10 mg/kg, iv by LC/MS-MS analysis; type: ADME, organism-based
[5] = tested on: Mus musculus; assay: In vivo inhibition of CHK1 in CRTac:Ncr-Fox1 mouse xenografted with human HT-29 cells assessed as reduction of phosphorylation of CHK1 on S317 at 50 to 100 mg/kg, po administered for 24 hrs by Western blotting analysis; type: functional, organism-based; details: dose 50-100 mg/kg
Method in brief: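 HT29 s.c. xenografts in female athymic nude mice. Single gemcitabine dose 100mg/kg i.v. on day 0, then one inhibitor dose 50 or 100mg/kg p.o. (DPTW vehicle) 24h later. Tumors taken 24h after the last dose, western blotted, and signals quantified by normalizing to GAPDH.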

[6] = tested on: HT-29; assay: Induction of cell cycle arrest in etoposide induced human HT-29 cells assessed as increase in accumulation of cells at S phase at 1 to 5 uM incubated for 24 hrs by BrdU and PI staining based flow cytometry analysis; type: functional; details: dose 1-5 µM; method in brief: as §1
[7] = biological target: Dual specificity tyrosine-phosphorylation-regulated kinase 1A (Homo sapiens) (UniProt Q13627); assay: Inhibition of human DYRK1A assessed as remaining activity at 10 uM in presence of ATP by radiometric kinase assay relative to control
[8] = biological target: Protein-tyrosine kinase 6 (Homo sapiens) (UniProt Q13882); assay: Inhibition of human BRK assessed as remaining activity at 10 uM in presence of ATP by radiometric kinase assay relative to control
Protein-tyrosine kinase 6 (Homo sapiens), sequence (Q13882 whole entry, looked up): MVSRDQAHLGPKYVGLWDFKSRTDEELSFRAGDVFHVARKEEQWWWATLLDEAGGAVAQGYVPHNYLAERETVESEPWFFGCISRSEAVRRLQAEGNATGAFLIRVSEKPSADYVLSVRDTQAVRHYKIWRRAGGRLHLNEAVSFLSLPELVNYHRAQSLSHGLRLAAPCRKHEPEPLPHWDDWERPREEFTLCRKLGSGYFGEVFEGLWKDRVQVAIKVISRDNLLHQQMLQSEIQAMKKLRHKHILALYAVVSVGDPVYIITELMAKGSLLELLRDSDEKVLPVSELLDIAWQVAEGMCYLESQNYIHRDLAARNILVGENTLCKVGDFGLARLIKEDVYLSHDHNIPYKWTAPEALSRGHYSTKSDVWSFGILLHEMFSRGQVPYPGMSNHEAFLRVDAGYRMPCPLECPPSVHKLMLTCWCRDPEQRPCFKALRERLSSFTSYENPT

[9] = biological target: Tyrosine-protein kinase CSK (Homo sapiens) (UniProt P41240); assay: Inhibition of human CSK assessed as remaining activity at 10 uM in presence of ATP by radiometric kinase assay relative to control
Tyrosine-protein kinase CSK (Homo sapiens), sequence (P41240 2-450 limits assumed): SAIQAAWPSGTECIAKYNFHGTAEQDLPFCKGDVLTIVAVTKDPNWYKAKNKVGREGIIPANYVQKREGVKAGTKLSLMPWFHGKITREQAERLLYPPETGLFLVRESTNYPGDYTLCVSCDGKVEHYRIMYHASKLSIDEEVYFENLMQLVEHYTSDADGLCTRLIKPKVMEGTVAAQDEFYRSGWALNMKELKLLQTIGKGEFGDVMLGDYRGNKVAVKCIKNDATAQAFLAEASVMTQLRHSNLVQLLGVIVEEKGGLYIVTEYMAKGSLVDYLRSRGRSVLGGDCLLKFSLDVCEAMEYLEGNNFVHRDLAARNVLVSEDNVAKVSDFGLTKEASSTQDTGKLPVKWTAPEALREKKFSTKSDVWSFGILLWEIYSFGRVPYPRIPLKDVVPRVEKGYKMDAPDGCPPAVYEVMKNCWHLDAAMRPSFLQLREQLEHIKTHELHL

[10] = Cmax in BALB/C mouse spleen at 10 mg/kg, po by LC/MS-MS analysis; type: ADME, organism-based
Method in brief: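 Female BALB/c mice received a single 10mg/kg bolus i.v. or p.o. Plasma (and spleen homogenate) extracted with methanol containing internal standards. Concentrations were measured by LC/MS-MS and PK parameters calculated with modelling software.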

[11] = tested on: HT-29; assay: Induction of apoptosis in human HT-29 cells assessed as increased in cleaved PARP in presence of gemcitabine by Western blotting analysis; type: functional, cell-based
[12] = biological target: Cyclin-dependent kinase 1 (Homo sapiens) (UniProt P06493); assay: Inhibition of human CDK1 by DELFIA assay
Cyclin-dependent kinase 1 (Homo sapiens), sequence (P06493 whole entry, looked up): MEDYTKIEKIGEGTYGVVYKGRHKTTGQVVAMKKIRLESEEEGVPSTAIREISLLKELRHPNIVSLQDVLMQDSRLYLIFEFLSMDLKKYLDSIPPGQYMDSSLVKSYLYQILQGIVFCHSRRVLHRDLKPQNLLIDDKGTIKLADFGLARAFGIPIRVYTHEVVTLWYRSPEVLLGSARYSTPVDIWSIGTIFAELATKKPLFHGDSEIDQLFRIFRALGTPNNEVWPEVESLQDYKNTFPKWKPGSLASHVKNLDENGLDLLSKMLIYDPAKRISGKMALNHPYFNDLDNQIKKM

[13] = biological target: Interleukin-1 receptor-associated kinase 1 (Homo sapiens) (UniProt P51617); assay: Inhibition of human IRAK1 assessed as remaining activity at 10 uM in presence of ATP by radiometric kinase assay relative to control
Interleukin-1 receptor-associated kinase 1 (Homo sapiens), sequence (P51617 whole entry, looked up): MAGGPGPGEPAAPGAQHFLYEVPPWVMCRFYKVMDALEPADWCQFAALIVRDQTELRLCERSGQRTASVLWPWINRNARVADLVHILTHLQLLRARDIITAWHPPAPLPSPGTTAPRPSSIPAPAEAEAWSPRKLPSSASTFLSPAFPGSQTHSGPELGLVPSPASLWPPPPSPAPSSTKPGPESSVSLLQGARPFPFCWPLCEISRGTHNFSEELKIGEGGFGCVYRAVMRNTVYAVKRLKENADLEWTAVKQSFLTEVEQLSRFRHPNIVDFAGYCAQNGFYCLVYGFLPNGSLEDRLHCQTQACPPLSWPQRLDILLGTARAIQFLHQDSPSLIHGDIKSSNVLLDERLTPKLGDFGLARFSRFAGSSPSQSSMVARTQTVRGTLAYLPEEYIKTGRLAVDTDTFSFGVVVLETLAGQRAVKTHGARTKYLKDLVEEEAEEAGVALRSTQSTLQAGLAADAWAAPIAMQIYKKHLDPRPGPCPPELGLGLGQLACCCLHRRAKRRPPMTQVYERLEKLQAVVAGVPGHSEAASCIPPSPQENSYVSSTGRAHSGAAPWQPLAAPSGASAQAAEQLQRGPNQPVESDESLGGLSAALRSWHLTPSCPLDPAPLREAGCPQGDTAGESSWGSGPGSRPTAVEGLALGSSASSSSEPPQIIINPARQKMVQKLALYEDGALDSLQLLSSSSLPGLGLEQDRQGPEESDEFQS

[14] = tested on: HT-29; assay: Induction of apoptosis in human HT-29 cells assessed as phosphorylation of H2AX on S139 in presence of gemcitabine by Western blotting analysis; type: functional, cell-based
[15] = Toxicity in CRTac:Ncr-Fox1 mouse xenografted with human Calu-6 cells assessed as body weight at 150 mg/kg, po administered for 3 days in presence of gemcitabine relative to control; type: organism-based; details: in vivo, 72 h, time 3 day
[16] = biological target: Myosin light chain kinase, smooth muscle (Homo sapiens) (UniProt Q15746); assay: Inhibition of human SmMLCK assessed as remaining activity at 10 uM in presence of ATP by radiometric kinase assay relative to control
[17] = tested on: Mus musculus; assay: In vivo inhibition of CHK1 in CRTac:Ncr-Fox1 athymic mouse xenografted with human Calu-6 cells assessed as enhanced phosphorylation of CHK1 on S345 at 150 mg/kg, po in presence of gemcitabine and carboplatin by Western blotting analysis; type: functional, organism-based
Method in brief: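 Female CRTac:Ncr-Fox1(nu) athymic mice carried s.c. Calu6 xenografts. Tumors were taken 6h after the last inhibitor dose, lysed in CHAPS buffer, and immunoblotted with GAPDH as loading control.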

[18] = biological target: Protein kinase C gamma type (Homo sapiens) (UniProt P05129); assay: Inhibition of human PKC gamma assessed as remaining activity at 10 uM in presence of ATP by radiometric kinase assay relative to control
[19] = biological target: Ephrin type-B receptor 4 (Homo sapiens) (UniProt P54760); assay: Inhibition of human EPH-B4 assessed as remaining activity at 10 uM in presence of ATP by radiometric kinase assay relative to control
Ephrin type-B receptor 4 (Homo sapiens), sequence (P54760 whole entry): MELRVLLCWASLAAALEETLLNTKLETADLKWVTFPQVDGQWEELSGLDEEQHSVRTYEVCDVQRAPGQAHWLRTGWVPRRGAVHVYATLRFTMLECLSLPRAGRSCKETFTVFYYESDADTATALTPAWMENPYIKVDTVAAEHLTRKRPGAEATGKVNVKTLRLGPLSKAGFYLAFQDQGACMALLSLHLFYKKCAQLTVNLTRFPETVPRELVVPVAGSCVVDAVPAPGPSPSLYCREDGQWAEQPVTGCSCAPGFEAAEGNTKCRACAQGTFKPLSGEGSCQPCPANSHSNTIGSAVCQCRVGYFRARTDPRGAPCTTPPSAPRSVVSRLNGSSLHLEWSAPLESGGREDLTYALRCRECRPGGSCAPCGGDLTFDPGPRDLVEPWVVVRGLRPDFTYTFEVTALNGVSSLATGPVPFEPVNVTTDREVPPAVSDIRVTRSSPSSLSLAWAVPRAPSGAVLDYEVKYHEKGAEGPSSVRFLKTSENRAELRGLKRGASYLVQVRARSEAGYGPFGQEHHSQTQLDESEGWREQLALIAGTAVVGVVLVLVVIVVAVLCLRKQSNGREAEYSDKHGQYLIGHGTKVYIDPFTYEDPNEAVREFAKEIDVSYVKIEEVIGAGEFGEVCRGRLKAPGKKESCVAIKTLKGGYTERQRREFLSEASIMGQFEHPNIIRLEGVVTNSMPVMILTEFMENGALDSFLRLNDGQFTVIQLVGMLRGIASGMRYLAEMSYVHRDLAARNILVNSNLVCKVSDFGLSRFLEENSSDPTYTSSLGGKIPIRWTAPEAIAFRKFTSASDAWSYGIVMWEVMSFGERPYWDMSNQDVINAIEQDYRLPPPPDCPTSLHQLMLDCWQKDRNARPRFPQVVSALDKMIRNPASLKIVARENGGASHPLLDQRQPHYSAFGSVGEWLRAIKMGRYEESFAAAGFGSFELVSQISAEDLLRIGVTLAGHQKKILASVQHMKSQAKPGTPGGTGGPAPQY

[20] = biological target: MAP kinase-activated protein kinase 3 (Homo sapiens) (UniProt Q16644); assay: Inhibition of human MAPKAP-K3 assessed as remaining activity at 10 uM in presence of ATP by radiometric kinase assay relative to control
MAP kinase-activated protein kinase 3 (Homo sapiens), sequence (Q16644 whole entry, looked up): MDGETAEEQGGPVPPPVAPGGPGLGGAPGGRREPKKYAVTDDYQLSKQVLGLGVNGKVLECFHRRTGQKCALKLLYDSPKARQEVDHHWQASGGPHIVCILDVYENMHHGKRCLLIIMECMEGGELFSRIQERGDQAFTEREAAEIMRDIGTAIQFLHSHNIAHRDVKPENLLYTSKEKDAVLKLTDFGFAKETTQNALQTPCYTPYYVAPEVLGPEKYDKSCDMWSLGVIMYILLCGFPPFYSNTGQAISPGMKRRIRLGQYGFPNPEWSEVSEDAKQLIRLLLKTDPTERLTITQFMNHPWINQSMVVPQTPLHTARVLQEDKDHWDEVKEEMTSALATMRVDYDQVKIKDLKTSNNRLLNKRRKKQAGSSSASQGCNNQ

[21] = tested on: Mus musculus; assay: In vivo inhibition of total CHK1 in CRTac:Ncr-Fox1 athymic mouse xenografted with human Calu-6 cells at 150 mg/kg, po in presence of gemcitabine and carboplatin by ELISA analysis; type: functional, organism-based
[22] = biological target: Homeodomain-interacting protein kinase 3 (Homo sapiens) (UniProt Q9H422); assay: Inhibition of human HIPK3 assessed as remaining activity at 10 uM in presence of ATP by radiometric kinase assay relative to control
[23] = species on record: Homo sapiens; assay: Inhibition of human AMPK at 10 uM in presence of ATP by radiometric kinase assay relative to control
[24] = biological target: Mitogen-activated protein kinase 15 (Homo sapiens, UniProt Q8TD08); assay: Inhibition of human ERK8 in presence of ATP by radiometric kinase assay

Receptor-interacting serine/threonine-protein kinase 2 (Homo sapiens), sequence (O43353 whole entry): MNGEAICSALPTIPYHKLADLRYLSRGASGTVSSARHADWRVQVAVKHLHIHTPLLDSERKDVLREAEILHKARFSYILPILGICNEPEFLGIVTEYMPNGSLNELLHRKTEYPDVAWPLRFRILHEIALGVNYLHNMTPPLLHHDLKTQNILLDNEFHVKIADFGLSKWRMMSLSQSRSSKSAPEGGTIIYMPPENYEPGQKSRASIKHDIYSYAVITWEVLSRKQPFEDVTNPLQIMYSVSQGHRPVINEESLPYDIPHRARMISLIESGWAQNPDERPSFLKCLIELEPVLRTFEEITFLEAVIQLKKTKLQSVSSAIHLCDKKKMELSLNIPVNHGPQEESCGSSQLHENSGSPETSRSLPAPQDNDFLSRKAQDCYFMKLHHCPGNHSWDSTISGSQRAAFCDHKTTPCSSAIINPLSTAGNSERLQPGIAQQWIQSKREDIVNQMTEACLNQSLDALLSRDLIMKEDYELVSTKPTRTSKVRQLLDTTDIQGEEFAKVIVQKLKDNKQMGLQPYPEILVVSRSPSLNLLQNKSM

## N#Cc1cnc(Nc2cc(NC[C@H]3CNCCO3)c(C(F)(F)F)cn2)cn1 [SRA-737]
[1]
  Activity: 101%
[2]
  Activity: 68%
[3]
  Activity: Active
[4]
  Tmax: 30 min
[5]
  Activity: inactive
[6]
  Activity: Active
[7]
  Activity: 41%
[8]
  Activity: 108%
[9]
  Activity: 82%
[10]
  Cmax: 30.1 µM
[11]
  Activity: Active
[12]
  IC50: 2440 nM
[13]
  Activity: 38%
[14]
  Activity: Active
[15]
  Activity: 98%
[16]
  Activity: 84%
[17]
  Activity: Active
[18]
  Activity: 87%
[19]
  Activity: 81%
[20]
  Activity: 114%
[21]
  inhibition: Active
[22]
  Activity: 124%
[23]
  inhibition: 68%
[24]
  IC50: 130 nM
